Data: ChEMBL document CHEMBL4513216, “Probing the Open Global Health Chemical Diversity Library for Multistage-Active Starting Points for Next-Generation Antimalarials” (ACS Infect Dis, 2020)

Test: Toxicity liver stage against HepG2, at 10uM
Assay type: cell-based
Parameters: test concentration 10 uM, cell line HepG2-A16-CD81EGFP
Conditions: human, HepG2-A16-CD81EGFP cells; read-out: INHIBITION
Outline: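 Uninfected HepG2-A16-CD81EGFP cells, 3 × 10^3 per well, 1536-well, plated on prespotted compound at 10 μM final, parasite-free screening media added to match infected plates; puromycin 10 μM positive, DMSO 0.5% negative; run in parallel with 48 h PbLuc assay at 37 °C, 5% CO2; viability by CellTiter-Glo luminescence, normalized to controls.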

Cc1ccc(SCC2CNc3nc4ccccc4c(=O)n32)c(C)c1 (stereo not given)
cytotoxicity at 10 µM: 6.76%

CC(C)NC(=O)NC[C@H]1OC[C@@H](NCc2ccc(S(C)(=O)=O)cc2)[C@@H]1O
cytotoxicity at 10 µM: 6.7%

CN1CCC(N2CCOC[C@H]2c2nc(C(C)(C)C)c[nH]2)CC1
cytotoxicity at 10 µM: 2.73%

Cc1ccc(CN2C[C@H](O)C[C@H]2c2nc(-c3ccc(F)cc3)no2)cc1
cytotoxicity at 10 µM: -0.456%

Nc1c(N2CCOCC2)ncnc1N1CCOCC1
cytotoxicity at 10 µM: -1.31%

O=C(C1CC1)N1CCN2C[C@@H](CO)[C@H](c3ccccc3)[C@H]2C1
cytotoxicity at 10 µM: 8.52%

COc1cccc2ccn(CC(=O)NCC(C)C)c12
cytotoxicity at 10 µM: -36.5%

N#Cc1cccc(C(=O)N2CC(c3nc(-c4cccnc4)no3)C2)c1
cytotoxicity at 10 µM: -6.03%

Cc1ccc(S(=O)(=O)N2CCC(Oc3cccnn3)CC2)c(C)c1
cytotoxicity at 10 µM: 3.47%

CCOCC1CN(CCc2ccccc2)Cc2c1cnn2C (stereo not given)
cytotoxicity at 10 µM: -120%

CN(C)CC(=O)N1CCC2(CC1)COc1ccccc1S(=O)(=O)N(C)C2
cytotoxicity at 10 µM: 0.0039%

COCC1CN(C(=O)CS(C)(=O)=O)Cc2ncn(CC3CC3)c21 (stereo not given)
cytotoxicity at 10 µM: 5.29%

CC/N=c1\nc(NCC)nc2n1C(O)(Nc1ccc(C)cc1C)CS2 (stereo not given)
cytotoxicity at 10 µM: -1.95%

CCOc1cc(CNCCCn2ccnc2)cc(Cl)c1OC
cytotoxicity at 10 µM: -5.21%

Cc1cc(=O)n2c3c(cc(S(=O)(=O)NC4CC4)cc13)CCC2
cytotoxicity at 10 µM: -32.3%

Cn1nnc(NCc2ccc(-c3ccc(Cl)cc3)o2)n1
cytotoxicity at 10 µM: -7.15%

Cc1nn(C)c(C)c1CNC(=O)CCn1ncc2c(Cl)cccc21
cytotoxicity at 10 µM: 8.38%

CC(C)=CCCC1(C)C=Cc2c(cc(C)n(CCC(=O)O)c2=O)O1 (stereo not given)
cytotoxicity at 10 µM: 3.46%

Cc1cc(-c2cc(N)c(=O)n(CC(=O)NCC3CCCCC3)n2)c(C)o1
cytotoxicity at 10 µM: -21.1%

CN1CCCC(Cc2ccnc3ccncc23)CC1 (stereo not given)
cytotoxicity at 10 µM: -0.336%

O=C(CCn1cncn1)NC1CCS(=O)(=O)C1 (stereo not given)
cytotoxicity at 10 µM: -45.4%

O=C(Nc1cccnc1N1CCSCC1)c1ccc2c(c1)OCO2
cytotoxicity at 10 µM: -6.14%

Cc1nc(C)c(C(C)NCc2c(C)nn(CC(C)C)c2N(C)C)s1 (stereo not given)
cytotoxicity at 10 µM: -2.49%

Cc1nc(CN(C)C2CCN(CC(=O)N(C)CCC#N)C2)no1 (stereo not given)
cytotoxicity at 10 µM: -3.6%

COc1cc(CNCCC(N)=O)c2c(c1)CC(C)O2 (stereo not given)
cytotoxicity at 10 µM: 8.41%

CNC(=O)CS(=O)(=O)NC1CCC(C)CC1 (stereo not given)
cytotoxicity at 10 µM: -8.18%

N#CCCN(C(=O)CCc1cccnc1)c1ccc2c(c1)OCCO2
cytotoxicity at 10 µM: -5.34%

Cc1nccn1-c1ccc(C(C)NCc2ncc[nH]2)cc1 (stereo not given)
cytotoxicity at 10 µM: 1.91%

Cc1cc(C)c(S(=O)(=O)Nc2cccc3c2OCCO3)cc1C(=O)O
cytotoxicity at 10 µM: 5.87%

Cc1nc2cc(=O)[nH]n2c(C)c1CC(=O)Nc1cnn(C(C)(C)C)c1
cytotoxicity at 10 µM: 15%

CC(NC(=O)Cc1ccccc1F)C(=O)N1CCS(=O)(=O)CC1 (stereo not given)
cytotoxicity at 10 µM: 8.68%

COCCN(Cc1ccc(F)cc1Cl)C(=O)c1cc(C)no1
cytotoxicity at 10 µM: 8.75%

Cc1nc(C)n(CC2CCCN2Cc2nnc(-c3ccco3)o2)n1 (stereo not given)
cytotoxicity at 10 µM: 11.4%

Cc1[nH]ncc1C(=O)N1CCOC(c2cccs2)C1 (stereo not given)
cytotoxicity at 10 µM: 8.8%

c1coc(-c2noc(CN3CCc4c(ncn4C4CC4)C3)n2)c1
cytotoxicity at 10 µM: -8.12%

CC1CN(C(=O)c2cc(=O)[nH]c3ccc(F)cc23)CCO1 (stereo not given)
cytotoxicity at 10 µM: 19.3%

COc1ccc(NC(=O)C2CCCO2)cc1OCc1cccnc1 (stereo not given)
cytotoxicity at 10 µM: -23.6%

Cc1cccc(CNCC2COC3(CCCC3)O2)c1C (stereo not given)
cytotoxicity at 10 µM: -150%

CN1CC(NC(=O)Cc2csc(C(C)(C)C)n2)CCC1=O (stereo not given)
cytotoxicity at 10 µM: 1.82%

CC(NC(=O)CCC(C)(C)C)C(=O)Nc1ccc(-n2cncn2)cc1 (stereo not given)
cytotoxicity at 10 µM: -3.46%

Cc1ccc(SC2CCCC2)c(C(=O)NCCc2n[nH]c(=O)[nH]2)c1
cytotoxicity at 10 µM: -45.3%

Cn1c(CCN2CCN(CCc3ccccc3)CC2)nc2ccccc21
cytotoxicity at 10 µM: -43.7%

FC(F)(F)c1n[nH]c2c1CN(CCc1ccccn1)CC2
cytotoxicity at 10 µM: 3.76%

CC(NCc1cnn(C)c1)c1ccc(OCc2nccn2C)cc1 (stereo not given)
cytotoxicity at 10 µM: -7.16%

Cc1nc(CN2CCC3(C2)CN(C(=O)c2ccc[nH]2)C3)cs1
cytotoxicity at 10 µM: -112%

Cc1cccc(S(=O)(=O)N2C[C@@H]3C[C@@H](c4nc(C)no4)O[C@@H]3C2)c1
cytotoxicity at 10 µM: -1.05%

Cn1ccc(-c2cc(C(=O)N3CCCCC3)c3ccccn23)n1
cytotoxicity at 10 µM: -45.7%

CN(C)C(=O)N1CCn2cc(CNC(=O)CC3CC3)nc2C1
cytotoxicity at 10 µM: -80.2%

Cc1cccc(C(=O)N2CCn3cc(CN4CCCCC4)nc3C2)n1
cytotoxicity at 10 µM: -79%

O=C1NC2(CCN(Cc3cccnc3)CC2)CC1c1ccncc1 (stereo not given)
cytotoxicity at 10 µM: 5.33%

c1cc(-c2n[nH]cc2-c2ccnc(N3CCCCCC3)n2)ccn1
cytotoxicity at 10 µM: -0.252%

COCCc1nc(CSc2ccncc2)n(C)n1
cytotoxicity at 10 µM: -5.93%

CCCn1ncc(-c2ccnc(NC3CCSC3)n2)c1C (stereo not given)
cytotoxicity at 10 µM: 2.65%

CC(C)Nc1ccnc(N2Cc3cnc(C(C)(C)C)nc3C2)n1
cytotoxicity at 10 µM: 8.33%

Cc1n[nH]c(C)c1CCC(=O)NCC1CCOc2ccccc2C1 (stereo not given)
cytotoxicity at 10 µM: -45.6%

CNC(=O)c1n[nH]c2c1C(c1cccc3c1OC(C)(C)C3)CC(=O)N2 (stereo not given)
cytotoxicity at 10 µM: 0.0642%

CCC(Nc1cccc(OC)c1)C(=O)N(CCO)Cc1nccs1 (stereo not given)
cytotoxicity at 10 µM: 3.94%

O=c1[nH]c(-c2ccc(F)cc2)nc2c1CCNC2
cytotoxicity at 10 µM: -2.47%

CCC1CCC(NCCN2CCOCC2)CC1 (stereo not given)
cytotoxicity at 10 µM: 3.62%

O=C(c1ccc(=O)[nH]c1)N1CCC(Oc2cccc(C(F)(F)F)c2)CC1
cytotoxicity at 10 µM: 2.26%

CC(C)[C@H]1CN(c2cnccn2)C[C@@H]1NC(=O)C1(C#N)CCOCC1
cytotoxicity at 10 µM: -6.35%

CN(C)CCn1ccnc1C1CCCN(c2nccc3ccccc23)C1 (stereo not given)
cytotoxicity at 10 µM: -7.55%

CC[C@@]1(O)CCN(c2ncc(Cl)cc2F)C[C@H]1O
cytotoxicity at 10 µM: 2.38%

Cc1nccn1CCCN1CCCC(c2ccccc2)C1 (stereo not given)
cytotoxicity at 10 µM: -24.8%

CC(=O)c1ccc(CN2CCCC23CCN(c2ccccn2)CC3)cc1
cytotoxicity at 10 µM: 1.5%

Cc1nc(C)n(CCNS(=O)(=O)NCc2ccccc2)n1
cytotoxicity at 10 µM: -11.4%

CN1CC2(CCN(c3ncnc4c3CCNC4)CC2)OC1=O
cytotoxicity at 10 µM: -3.2%

COc1ccc(C(=O)N2CCOCC(CO)C2)cc1N1CCOCC1 (stereo not given)
cytotoxicity at 10 µM: -14%

CN1CCC(Oc2ccc(-n3ccnc3-c3ccncc3)cc2)CC1
cytotoxicity at 10 µM: -3.05%

COCCCN1CCN(C(=O)C(c2cccc(F)c2)N(C)C)CC1 (stereo not given)
cytotoxicity at 10 µM: -13.1%

O=C(CN1CCOC1=O)N1CCc2nnc(Cc3ccccc3)n2CC1
cytotoxicity at 10 µM: -45.6%

Cc1ccccc1C1CCCN1C(=O)CN1CC2(CCNCC2)OC1=O (stereo not given)
cytotoxicity at 10 µM: -11.1%

O=C(c1ccccn1)N1CCc2c(nc(N3CCCC3)[nH]c2=O)C1
cytotoxicity at 10 µM: -5.71%

C=Cn1ncc(CN2C[C@@H]3CCCN3C[C@@H]2Cc2ccccc2)c1C
cytotoxicity at 10 µM: -5.74%

Cc1nc(CN2CCCC2c2noc(C3CC3)n2)oc1C (stereo not given)
cytotoxicity at 10 µM: -8.13%

Cc1ccccc1C1(C(=O)NCCN2CCCC(C)C2)CCOCC1 (stereo not given)
cytotoxicity at 10 µM: -2.34%

COCCn1cc(NC(=O)NCC(c2cccc(F)c2)N(C)C)cn1 (stereo not given)
cytotoxicity at 10 µM: -5.6%

Cc1cnn(CC2CN(Cc3nc(-c4ccsc4)no3)CCO2)c1 (stereo not given)
cytotoxicity at 10 µM: -9.74%

CC(C)c1nc(CN2CCOC(CNc3cccnn3)C2)cs1 (stereo not given)
cytotoxicity at 10 µM: -2.93%

c1cc2n(n1)CC(CNCc1ccc(OC3CCCCC3)nc1)CN2 (stereo not given)
cytotoxicity at 10 µM: -8.49%

Cc1nc(C)n(CC2CN(c3ccc(C#N)cn3)CCO2)n1 (stereo not given)
cytotoxicity at 10 µM: -10.5%

CCc1nnsc1C(=O)NCCn1nc2ccccn2c1=O
cytotoxicity at 10 µM: -2.04%

Cc1nnc(NCc2ccccc2Cl)c(C#N)c1C
cytotoxicity at 10 µM: -5.06%

CC(NC(=O)NCCN1CCCCCC1=O)c1nncn1C (stereo not given)
cytotoxicity at 10 µM: -7%

CC(Cn1cccn1)NC(=O)NCCc1cnn(C)c1 (stereo not given)
cytotoxicity at 10 µM: -0.0611%

CCN1CCN(C2CCN(Cc3cc(C)on3)CC2)C1=O
cytotoxicity at 10 µM: -5.74%

COc1cccc(CNc2cnn(C)c(=O)c2Cl)c1
cytotoxicity at 10 µM: -8.78%

CCCN(Cc1ccccc1)Cn1nc(C)c2c(C)onc2c1=O
cytotoxicity at 10 µM: -9.98%

COc1cc(C)nc(N2CCN(C(=O)c3ccc[nH]3)CC2)n1
cytotoxicity at 10 µM: -5.11%

COc1c(CNCC(c2cccc(F)c2)N(C)C)c(C(C)C)nn1C (stereo not given)
cytotoxicity at 10 µM: -3.27%

COc1ccc(CCC2CCCCN2)cc1 (stereo not given)
cytotoxicity at 10 µM: -9.83%

COc1ccc(CN(Cc2cncn2C)CC2CCCO2)c(OC)c1 (stereo not given)
cytotoxicity at 10 µM: -4.48%

Cc1cc(C[C@@H]2COC[C@H]2NCc2ccccc2C(F)(F)F)on1
cytotoxicity at 10 µM: -6.15%

CN(C)C(=O)C1OC2(CCN(c3ncc(F)cn3)CC2)c2ccccc21 (stereo not given)
cytotoxicity at 10 µM: 6.27%

Cn1ncc2c1CN(Cc1ccccc1F)CC2COCC1CC1 (stereo not given)
cytotoxicity at 10 µM: 1.47%

COCCC(=O)N1CCC2(CCN(Cc3cccc(F)c3)CC2)C1
cytotoxicity at 10 µM: -75.9%

Cc1n[nH]cc1CNC1CCN(c2ccc(F)cc2)CC1
cytotoxicity at 10 µM: -54%

COCCN1CCOCC12CCN(c1ccc(C#N)cc1)CC2
cytotoxicity at 10 µM: -2.51%

Cc1ccc(N2C[C@H]3OCC[C@H]3[C@H](C(=O)NCC3CC3)C2)nn1
cytotoxicity at 10 µM: -75.7%

Cc1nnc(N2CC[C@H]3C[C@H](C(=O)N4CCOCC4)O[C@H]3C2)s1
cytotoxicity at 10 µM: -0.671%

O=C(c1cc2c(s1)CCCC2)N1CCc2nc(C3CCCN3)ncc2C1 (stereo not given)
cytotoxicity at 10 µM: -3.04%

Cc1cc(C(=O)N2CCC3(CC2)C(=O)N(C)CCN3CC(C)C)c(C)o1
cytotoxicity at 10 µM: -112%

c1ccc(COC[C@H]2CC[C@H]3[C@H](CCN3Cc3cccs3)O2)nc1
cytotoxicity at 10 µM: -85%

Fc1cccc(CN2C[C@@H]3COC[C@]3(COCc3ccncc3)C2)c1
cytotoxicity at 10 µM: -61.1%

CNC(=O)[C@H]1CO[C@H]2CCN(Cc3ccc4ccccc4n3)C[C@H]2C1
cytotoxicity at 10 µM: 8.05%

Cc1nc(CN2C(=O)CC[C@@H]3[C@H]2CCN3C2CCOCC2)cs1
cytotoxicity at 10 µM: -147%

O=C1NC2(CCNCC2)CC1c1ccccc1 (stereo not given)
cytotoxicity at 10 µM: -72.7%

CN(Cc1ccncc1)C1COC2(CCN(Cc3ccsc3)CC2)C1 (stereo not given)
cytotoxicity at 10 µM: -91.8%

CNC(=O)c1cnc(C=Cc2cc(OC)c(O)c(OC)c2)s1
cytotoxicity at 10 µM: 1.64%

CCN1C[C@@H]2C[C@H](C(=O)NCc3cccnc3)[C@H](C1)O2
cytotoxicity at 10 µM: 2.01%
